The list is not random: actives were taken first. Their share in the collection is about 0.74%.
ARFGAP1 inhibitor – inhibits rat ARF GTPase activating protein 1; 360,000 tested, 0.26% active; inhibition, % at 16.5 µM; Q62848; Arfgap1-stimulated ARF1 GTP hydrolysis, GDP FP detection;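 active means inhibition above a per-plate limit, mean inhibition of low control wells plus 3 SD, cut at about 25% in these data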
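Assay system: Rat Arfgap1 GAP domain (His6, aa 1-136), purified enzyme | Buffer or medium: HEPES 25 mM pH 7.5, NaCl 150 mM, MgCl2, DTT | Schedule: GTP hydrolysis reaction 2 h at 25 °C | Signal: FP of antibody-bound GDP Alexa 633 tracer, ex 620/em 688 nm | Measure: Percent inhibition of Arfgap1-stimulated GTP hydrolysis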
Tn7 DDE FP – inhibitors of Tn7 peptide binding to human fibrin DD(E) | P02675 | FP displacement of FITC-Tn7 peptide from fibrin DD(E); 0% = median of compound wells per plate | inhibition, % at 8.3 µM | 370,000 tested, 0.13% active | AID 720508;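 active means inhibition above the mean of compounds falling within the control limits plus 3 SD of them, cut at about 14% in these data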
Target sequence (P02675 whole entry, looked up): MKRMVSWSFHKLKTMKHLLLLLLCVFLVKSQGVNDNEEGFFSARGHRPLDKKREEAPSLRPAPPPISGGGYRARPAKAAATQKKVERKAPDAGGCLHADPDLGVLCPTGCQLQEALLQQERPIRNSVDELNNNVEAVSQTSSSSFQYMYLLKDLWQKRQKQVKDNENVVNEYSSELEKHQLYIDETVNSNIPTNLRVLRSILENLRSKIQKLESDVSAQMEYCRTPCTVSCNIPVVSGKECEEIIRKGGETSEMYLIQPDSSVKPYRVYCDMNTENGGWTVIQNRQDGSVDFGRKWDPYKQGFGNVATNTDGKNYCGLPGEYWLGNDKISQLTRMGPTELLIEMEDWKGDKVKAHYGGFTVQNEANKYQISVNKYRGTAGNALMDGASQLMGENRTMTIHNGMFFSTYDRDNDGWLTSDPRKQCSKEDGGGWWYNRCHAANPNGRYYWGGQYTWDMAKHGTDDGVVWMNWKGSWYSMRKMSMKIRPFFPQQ
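Assay system: Human clot-derived fibrin DD(E) complex | Buffer or medium: Tris/NaCl/CaCl2 buffer, pH 7.8 | Repeats: One replicate per compound | Benchmarks: Aha-Tn7 high control | Measure: % inhibition scaled between sample-field median and high-control FP | Schedule: 10 min plus 3 h, room temperature | Signal: Fluorescence polarization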
Tn6 DDE FP – inhibitors of Tn6 peptide binding to human fibrin DD(E); Fibrin DD(E) TRITC-Tn6 fluorescence polarization displacement; AID 720509; inhibition, % at 8.3 µM; 370,000 tested, 0.21% active;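 active means inhibition above a per-campaign cutoff: mean of compounds within control limits plus 3 SD, cut at about 15% in these data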
ASAP1 GAP inh – ASAP1 ArfGAP inhibition; Q9ULH1; ASAP1-stimulated ARF1 GTP hydrolysis, GDP FP detection; inhibition, % at 16.5 µM; 360,000 tested, 0.19% active; AID 624377; in the data active means inhibition above about 25%
DDE Tn7 confirm – confirmation of inhibitors of Tn7 binding to human fibrin DD(E). 460 tested, 5% active. inhibition, % at 8.3 µM. shares compounds with Tn7 DDE FP. FP displacement of TRITC-Tn7 peptide from DD(E); 0% set at plate's compound-well median;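 active means inhibition above the campaign cutoff, the mean of compounds within control limits plus 3 SD, cut at about 14% in these data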;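 further: displacers lower polarization since freed probe rises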
Tn7 DDE ctr – counter-screen hit for Tn7 peptide-fibrin DD(E) binding disruption; shares compounds with Tn7 DDE FP; TRITC-Tn7 probe displacement, fluorescence polarization; inhibition, % at 8.3 µM; 460 tested, 3% active;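 active means inhibition above the cutoff, the mean of compounds lying between the control bounds plus 3 SD of those compounds, cut at about 17% in these data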
Tn6 DDE ctr – counter-screen for inhibitors of Tn6 peptide binding to fibrin DD(E); 680 tested, 2% active; inhibition, % at 8.3 µM; TRITC-Tn6 fluorescence polarization displacement; 0% = median of compound wells, not DMSO; shares compounds with Tn6 DDE FP;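 active means inhibition above the mean of test compounds lying between the control limits plus 3 SD of those, cut at about 14% in these data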
DDE Tn6 confirm – DD(E)-Tn6 binding inhibition, FP confirmation. shares compounds with Tn6 DDE FP. FP displacement of TRITC-Tn6 peptide from DD(E); 0% = per-plate median of test wells. inhibition, % at 8.3 µM. 680 tested, 10% active;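 active means inhibition above the mean of compounds lying within the control limits plus 3 SD, cut at about 16% in these data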
Numbers stand for hits.

O=[N+]([O-])c1ccc(N2CCCCCC2)c2nonc12 was read as ARFGAP1 inhibitor inactive, Tn7 DDE FP inactive, Tn6 DDE FP 85, ASAP1 GAP inh inactive, Tn6 DDE ctr inactive and DDE Tn6 confirm 66.
Screening CCNC(=O)C1OC(n2cnc3c(N)ncnc32)C(O)C1O (stereo not given) returned ARFGAP1 inhibitor inactive, Tn7 DDE FP inactive, Tn6 DDE FP 16, ASAP1 GAP inh inactive, Tn6 DDE ctr inactive and DDE Tn6 confirm inactive.
Screening c1ccc(Cc2cnc(N3CCNCC3)nc2)cc1 returned ARFGAP1 inhibitor inactive, Tn7 DDE FP inactive, Tn6 DDE FP inactive and ASAP1 GAP inh inactive.
Screening COc1cccc2c1C(=O)c1c(O)c3c(c(O)c1C2=O)CC(O)(C(C)=NO)CC3OC1CC(N)C(O)C(C)O1 (stereo not given) returned ARFGAP1 inhibitor inactive, Tn7 DDE FP 21, Tn6 DDE FP active, ASAP1 GAP inh inactive, DDE Tn7 confirm inactive, Tn7 DDE ctr 93, Tn6 DDE ctr inactive and DDE Tn6 confirm 93.
OC1CN2CCC(O)C2C(O)C1O (stereo not given) was read as ARFGAP1 inhibitor inactive, Tn7 DDE FP inactive, Tn6 DDE FP inactive and ASAP1 GAP inh inactive.

Bioassay records (PubChem)
